ChEMBL document CHEMBL4622983, “Structure-Activity Relationship Studies of α-Ketoamides as Inhibitors of the Phospholipase A and Acyltransferase Enzyme Family” (J Med Chem, 2020)
Calls of active or inactive are those of the source. No cut-off for these calls is given here.

Key:
[1] = biological target: T1, Phospholipase A and acyltransferase 3 (Homo sapiens, UniProt P53816); assay: Inhibition of full-length C-terminal FLAG-tagged human PLAAT3 expressed in HEK293T cell lysate preincubated for 30 mins followed by MB064 addition and measured after 20 mins by SDS-PAGE based ABPP analysis; type: cell-free, HEK-293T
T1 sequence (P53816 whole entry): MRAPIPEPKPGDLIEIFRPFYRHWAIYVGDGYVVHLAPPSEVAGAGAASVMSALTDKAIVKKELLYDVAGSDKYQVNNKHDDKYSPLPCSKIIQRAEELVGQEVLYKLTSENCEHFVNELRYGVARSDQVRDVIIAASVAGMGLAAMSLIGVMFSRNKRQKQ
Summary of the method: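 Dose–response competitive ABPP on cytosol only, from HEK293T overexpressing FLAG-tagged PLAAT. Inhibitor 30 min rt, then MB064 20 min rt. PLAAT2 0.25 μg/μL with 250 nM probe; PLAAT3 0.5 μg/μL with 250 nM; PLAAT4 and PLAAT5 1 μg/μL with 500 nM. Fluorescence normalized to Coomassie. IC50 from curves, reported as pIC50 ± SEM, n = 3.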

[2] = biological target: Cannabinoid receptor 1 (Homo sapiens) (UniProt P21554); assay: Displacement of [3H]CP55940 from human CB1 receptor expressed in CHOK1 cell membranes at 10 uM by liquid scintillation spectrometry analysis; details: CHO-K1
Summary of the method: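 [3H]CP55940 displacement at human CB1 or CB2 receptors, single test concentration 10 μM. Result expressed as % radioligand displacement ± SD (N = 2, n = 2).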

[3] = biological target: Diacylglycerol lipase-alpha (Mus musculus) (UniProt Q6WQJ1); assay: Inhibition of mouse brain membrane DAGLalpha assessed as enzyme remaining activity at 10 uM preincubated for 30 mins followed by MB064 or FP-TAMRA addition and measured after 15 mins by SDS-PAGE based ABPP analysis relative to control; type: cell membranes
Summary of the method: (§1)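 Mouse brain membrane proteome (2 μg/μL) preincubated with 10 μM inhibitor for 30 min at rt. Then MB064 250 nM or FP-TAMRA 500 nM for 15 min at rt. Resolved on 10% SDS-PAGE, fluorescence normalized to Coomassie. Reported as % remaining activity ± SD, n = 3.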

[4] = biological target: Fatty-acid amide hydrolase 1 (Mus musculus) (UniProt O08914); assay: Inhibition of mouse brain membrane FAAH assessed as enzyme remaining activity at 10 uM preincubated for 30 mins followed by MB064 or FP-TAMRA addition and measured after 15 mins by SDS-PAGE based ABPP analysis relative to control; type: cell membranes; summary of the method: as §1
[5] = biological target: T2, Phospholipase A and acyltransferase 2 (Homo sapiens) (UniProt Q9NWW9); assay: Inhibition of full-length C-terminal FLAG-tagged human PLAAT2 expressed in human U2OS cells assessed as reduction in absolute N-stearoylethanolamine level at 10 uM incubated for 4 hrs by LC-MS/MS analysis; type: cell-based
T2 sequence (whole entry): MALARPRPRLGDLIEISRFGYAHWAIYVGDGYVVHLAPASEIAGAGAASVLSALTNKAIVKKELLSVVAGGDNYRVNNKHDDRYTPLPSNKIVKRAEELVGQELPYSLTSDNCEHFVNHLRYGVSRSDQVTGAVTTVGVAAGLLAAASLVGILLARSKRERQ
Summary of the method: (§2)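 U2OS cells transfected with PLAAT2, PLAAT5 or empty vector (PEI, 1:5 plasmid/PEI). At 24 h, switched to serum-free medium with 10 μM compound (0.1% DMSO) or DMSO for 4 h at 37 °C. Pellets extracted with MTBE against deuterated internal standards. NAEs, 2-AG and free fatty acids quantified by LC–MS/MS, normalized to live cell count. Four biological replicates; one-way ANOVA.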

[6] = biological target: T2, Phospholipase A and acyltransferase 2 (Homo sapiens); assay: Inhibition of full-length C-terminal FLAG-tagged human PLAAT2 expressed in human U2OS cells assessed as reduction in absolute N-linoleoylethanolamine level at 10 uM incubated for 4 hrs by LC-MS/MS analysis; type: cell-based; summary of the method: as §2
[7] = biological target: T3, Phospholipase A and acyltransferase 5 (Homo sapiens) (UniProt Q96KN8); assay: Inhibition of full-length C-terminal FLAG-tagged human PLAAT5 expressed in human U2OS cells assessed as reduction in absolute N-eicosapentaenoylethanolamine level at 10 uM incubated for 4 hrs by LC-MS/MS analysis; type: cell-based; summary of the method: as §2
T3 sequence (whole entry): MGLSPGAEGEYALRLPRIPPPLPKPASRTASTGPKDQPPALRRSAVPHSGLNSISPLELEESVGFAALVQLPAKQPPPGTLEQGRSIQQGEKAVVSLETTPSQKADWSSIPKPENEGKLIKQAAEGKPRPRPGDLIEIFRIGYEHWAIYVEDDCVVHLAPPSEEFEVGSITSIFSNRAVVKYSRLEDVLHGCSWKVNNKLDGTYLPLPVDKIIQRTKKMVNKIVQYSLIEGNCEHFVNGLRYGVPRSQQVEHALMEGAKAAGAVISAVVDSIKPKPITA

[8] = test system: U2OS; assay: Downregulation of N-oleoylethanolamine level in human U2OS cells at 10 uM after 4 hrs by LC-MS/MS analysis; type: functional, cell-based; summary of the method: as §2
[9] = test system: U2OS; assay: Downregulation of N-eicosapentaenoylethanolamine level in human U2OS cells at 10 uM after 4 hrs by LC-MS/MS analysis; type: functional, cell-based; summary of the method: as §2
[10] = test system: U2OS; assay: Downregulation of N-docosahexaenoylethanolamine level in human U2OS cells at 10 uM after 4 hrs by LC-MS/MS analysis; type: functional, cell-based; summary of the method: as §2
[11] = biological target: T2, Phospholipase A and acyltransferase 2 (Homo sapiens); assay: Inhibition of full-length C-terminal FLAG-tagged human PLAAT2 expressed in human U2OS cells assessed as reduction in arachidonic acid level at 10 uM incubated for 4 hrs by LC-MS/MS analysis; type: cell-based; summary of the method: as §2
[12] = biological target: T3, Phospholipase A and acyltransferase 5 (Homo sapiens); assay: Inhibition of full-length C-terminal FLAG-tagged human PLAAT5 expressed in human U2OS cells assessed as reduction in N-docosahexaenoylethanolamine level at 10 uM incubated for 4 hrs by LC-MS/MS analysis; type: cell-based; summary of the method: as §2
[13] = biological target: T3, Phospholipase A and acyltransferase 5 (Homo sapiens); assay: Inhibition of full-length C-terminal FLAG-tagged human PLAAT5 expressed in human U2OS cells assessed as reduction in 2-AG level at 10 uM incubated for 4 hrs by LC-MS/MS analysis; type: cell-based; summary of the method: as §2
[14] = test system: U2OS; assay: Inhibition of serine hydrolase in human U2OS cell membrane fraction at 10 uM preincubated for 30 mins followed by MB064 addition and measured after 15 mins by SDS-PAGE based competitive ABPP analysis
Summary of the method: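 U2OS cytosol or membrane lysate at 2.5 μg/μL, pretreated with inhibitor or DMSO vehicle for 30 min at rt. Probe then added for 15 min at rt: MB064 at 2 μM or FP-TAMRA at 500 nM. Samples denatured in Laemmli buffer and resolved by SDS-PAGE. In-gel fluorescence scanned at Cy3/Cy5 settings and normalized to Coomassie staining.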

[15] = biological target: Cytosolic phospholipase A2 gamma (Homo sapiens) (UniProt Q9UP65); assay: Inhibition of human PLA2G4C expressed in HEK293T cell lysates at 10 uM preincubated for 30 mins followed by FP-TAMRA addition and measured after 20 mins by SDS-PAGE based competitive ABPP analysis; type: cell-free; details: HEK-293T
Summary of the method: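 hPLA2G4B, C or D-overexpressing membrane lysate (1 μg/μL) preincubated with inhibitor for 30 min at rt. FP-TAMRA 500 nM added for 20 min at rt. In-gel fluorescence after SDS-PAGE, normalized to Coomassie.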

Fatty-acid amide hydrolase 1 (Mus musculus), sequence (O08914 whole entry): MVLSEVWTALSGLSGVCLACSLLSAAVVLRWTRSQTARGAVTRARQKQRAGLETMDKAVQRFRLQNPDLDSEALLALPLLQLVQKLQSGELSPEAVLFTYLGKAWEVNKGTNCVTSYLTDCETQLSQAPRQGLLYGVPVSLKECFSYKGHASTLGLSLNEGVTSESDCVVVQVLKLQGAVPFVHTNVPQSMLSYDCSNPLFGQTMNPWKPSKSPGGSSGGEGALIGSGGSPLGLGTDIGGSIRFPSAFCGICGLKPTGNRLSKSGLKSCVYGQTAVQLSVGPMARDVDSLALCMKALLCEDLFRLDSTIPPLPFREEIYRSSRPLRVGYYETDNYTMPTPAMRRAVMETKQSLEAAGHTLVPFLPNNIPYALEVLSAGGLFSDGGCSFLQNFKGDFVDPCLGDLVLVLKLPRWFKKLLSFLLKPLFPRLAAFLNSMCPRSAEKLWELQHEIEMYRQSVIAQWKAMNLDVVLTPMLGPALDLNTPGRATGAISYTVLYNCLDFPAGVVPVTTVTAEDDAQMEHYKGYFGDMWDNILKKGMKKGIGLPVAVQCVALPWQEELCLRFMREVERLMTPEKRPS
Diacylglycerol lipase-alpha (Mus musculus), sequence (Q6WQJ1 whole entry): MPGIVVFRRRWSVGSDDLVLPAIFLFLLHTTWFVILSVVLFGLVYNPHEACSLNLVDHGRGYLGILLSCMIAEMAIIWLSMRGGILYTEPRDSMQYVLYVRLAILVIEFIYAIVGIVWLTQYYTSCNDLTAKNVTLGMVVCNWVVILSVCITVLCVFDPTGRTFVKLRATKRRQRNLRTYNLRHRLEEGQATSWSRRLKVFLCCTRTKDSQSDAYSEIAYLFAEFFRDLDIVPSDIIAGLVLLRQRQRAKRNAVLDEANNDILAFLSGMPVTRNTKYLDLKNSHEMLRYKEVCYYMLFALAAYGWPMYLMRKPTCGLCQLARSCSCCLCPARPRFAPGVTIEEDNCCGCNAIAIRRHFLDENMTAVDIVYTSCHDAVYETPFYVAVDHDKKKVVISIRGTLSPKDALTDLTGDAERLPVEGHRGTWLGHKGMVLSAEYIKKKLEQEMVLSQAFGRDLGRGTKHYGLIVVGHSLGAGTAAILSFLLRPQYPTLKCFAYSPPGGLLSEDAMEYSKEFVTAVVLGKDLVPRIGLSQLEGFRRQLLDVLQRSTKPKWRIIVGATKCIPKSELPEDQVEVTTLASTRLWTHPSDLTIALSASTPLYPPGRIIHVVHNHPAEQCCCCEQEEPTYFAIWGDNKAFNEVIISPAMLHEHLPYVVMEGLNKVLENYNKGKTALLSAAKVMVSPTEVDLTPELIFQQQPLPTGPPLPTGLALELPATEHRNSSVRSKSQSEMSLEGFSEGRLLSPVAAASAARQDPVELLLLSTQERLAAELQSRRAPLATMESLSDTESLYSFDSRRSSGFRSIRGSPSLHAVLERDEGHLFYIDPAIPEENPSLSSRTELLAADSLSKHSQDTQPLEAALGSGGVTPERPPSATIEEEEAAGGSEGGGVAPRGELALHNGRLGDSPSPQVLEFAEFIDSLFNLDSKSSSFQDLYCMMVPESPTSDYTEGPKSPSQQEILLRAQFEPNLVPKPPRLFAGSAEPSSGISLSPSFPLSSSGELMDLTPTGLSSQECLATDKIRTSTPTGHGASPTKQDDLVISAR
Cannabinoid receptor 1 (Homo sapiens), sequence (P21554 whole entry): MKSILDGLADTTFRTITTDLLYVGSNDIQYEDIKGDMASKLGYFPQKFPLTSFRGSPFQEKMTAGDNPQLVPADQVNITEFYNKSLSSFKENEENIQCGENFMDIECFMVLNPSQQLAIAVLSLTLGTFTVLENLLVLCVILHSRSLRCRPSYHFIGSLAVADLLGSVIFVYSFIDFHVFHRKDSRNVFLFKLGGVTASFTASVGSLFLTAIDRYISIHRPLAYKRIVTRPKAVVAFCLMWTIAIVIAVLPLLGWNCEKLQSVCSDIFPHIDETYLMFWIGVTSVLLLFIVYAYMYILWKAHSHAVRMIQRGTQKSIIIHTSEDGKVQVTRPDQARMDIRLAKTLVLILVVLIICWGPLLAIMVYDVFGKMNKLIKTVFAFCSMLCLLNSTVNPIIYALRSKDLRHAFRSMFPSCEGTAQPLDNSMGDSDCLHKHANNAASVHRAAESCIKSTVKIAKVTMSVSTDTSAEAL
Cytosolic phospholipase A2 gamma (Homo sapiens), sequence (Q9UP65 whole entry): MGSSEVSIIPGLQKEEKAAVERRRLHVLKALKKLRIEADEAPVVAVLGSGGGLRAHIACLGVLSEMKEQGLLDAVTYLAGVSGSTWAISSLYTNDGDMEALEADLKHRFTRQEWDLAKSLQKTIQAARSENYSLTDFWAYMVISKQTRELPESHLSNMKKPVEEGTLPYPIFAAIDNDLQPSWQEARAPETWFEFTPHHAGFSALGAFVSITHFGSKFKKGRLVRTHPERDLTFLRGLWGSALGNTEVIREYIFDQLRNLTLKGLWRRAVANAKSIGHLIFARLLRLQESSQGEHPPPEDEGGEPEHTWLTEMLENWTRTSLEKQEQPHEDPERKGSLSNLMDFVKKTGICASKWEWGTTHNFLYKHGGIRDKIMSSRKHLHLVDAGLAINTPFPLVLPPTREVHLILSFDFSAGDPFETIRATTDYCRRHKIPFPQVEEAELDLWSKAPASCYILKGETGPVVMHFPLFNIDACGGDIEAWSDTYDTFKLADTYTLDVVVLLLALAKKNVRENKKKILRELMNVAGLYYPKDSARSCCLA

## O=C(CCCc1ccccc1)C(=O)NCCc1ccc(Oc2ccccc2)cc1
[1]
  IC50: 251 nM
[2]
  Activity: 49%
[3]
  Activity: 97%
[4]
  Activity: 108%
[5]
  inhibition: Active
[6]
  inhibition: Active
[7]
  inhibition: Active
[8]
  inhibition: inactive
[9]
  inhibition: inactive
[10]
  inhibition: inactive
[11]
  inhibition: inactive
[12]
  inhibition: inactive
[13]
  inhibition: inactive
[14]
  inhibition: inactive
[15]
  inhibition: inactive
